What was measured:
[1] = biological target: T1, M-phase inducer phosphatase 1 (Homo sapiens, UniProt P30304); assay: (§1) Inhibitory activity tested against cell division cycle 25A (assay using fluorescein diphosphate (FDP) as substrate)
T1 sequence (P30304 whole entry): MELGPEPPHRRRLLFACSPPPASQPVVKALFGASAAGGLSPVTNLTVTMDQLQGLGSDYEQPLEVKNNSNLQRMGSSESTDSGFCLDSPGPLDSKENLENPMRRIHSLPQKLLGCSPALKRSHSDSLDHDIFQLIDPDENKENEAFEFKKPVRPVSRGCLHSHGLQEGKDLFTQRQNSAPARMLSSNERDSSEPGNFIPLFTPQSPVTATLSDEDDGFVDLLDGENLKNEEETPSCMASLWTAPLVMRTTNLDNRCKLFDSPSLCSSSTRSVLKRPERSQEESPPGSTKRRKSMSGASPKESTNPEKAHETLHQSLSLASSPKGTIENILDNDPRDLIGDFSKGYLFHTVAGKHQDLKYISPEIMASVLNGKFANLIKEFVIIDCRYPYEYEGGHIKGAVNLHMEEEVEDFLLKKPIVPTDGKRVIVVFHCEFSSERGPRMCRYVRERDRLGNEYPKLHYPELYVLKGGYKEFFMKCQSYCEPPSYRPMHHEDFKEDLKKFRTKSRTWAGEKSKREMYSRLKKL
Outline: (§2)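 Recombinant human GST-Cdc25A fusion protein, each batch calibrated so that FDP was dephosphorylated linearly over 20 min. Fluorescein diphosphate was the substrate. Reactions ran 15 min at 25 °C in the dark and were stopped with sodium orthovanadate. IC50 came from at least two independent runs, each in triplicate.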

[2] = biological target: T2, M-phase inducer phosphatase 1 (Homo sapiens) (UniProt P30304); assay: as §1; conditions: concentration not given here
T2 sequence (whole entry): T1 sequence (P30304 whole entry)
Outline: as §2, with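 “orthovanadate. Fluorescein monophosphate was read at 485 nm excitation and 530 nm emission.” for “orthovanadate.”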

[3] = biological target: T3, Receptor-type tyrosine-protein phosphatase C (Homo sapiens, UniProt P08575); assay: Inhibitory activity tested against Human CD45 Phosphatase (assay using p-nitrophenyl phosphate (pNPP) as substrate)
T3 sequence (P08575 whole entry): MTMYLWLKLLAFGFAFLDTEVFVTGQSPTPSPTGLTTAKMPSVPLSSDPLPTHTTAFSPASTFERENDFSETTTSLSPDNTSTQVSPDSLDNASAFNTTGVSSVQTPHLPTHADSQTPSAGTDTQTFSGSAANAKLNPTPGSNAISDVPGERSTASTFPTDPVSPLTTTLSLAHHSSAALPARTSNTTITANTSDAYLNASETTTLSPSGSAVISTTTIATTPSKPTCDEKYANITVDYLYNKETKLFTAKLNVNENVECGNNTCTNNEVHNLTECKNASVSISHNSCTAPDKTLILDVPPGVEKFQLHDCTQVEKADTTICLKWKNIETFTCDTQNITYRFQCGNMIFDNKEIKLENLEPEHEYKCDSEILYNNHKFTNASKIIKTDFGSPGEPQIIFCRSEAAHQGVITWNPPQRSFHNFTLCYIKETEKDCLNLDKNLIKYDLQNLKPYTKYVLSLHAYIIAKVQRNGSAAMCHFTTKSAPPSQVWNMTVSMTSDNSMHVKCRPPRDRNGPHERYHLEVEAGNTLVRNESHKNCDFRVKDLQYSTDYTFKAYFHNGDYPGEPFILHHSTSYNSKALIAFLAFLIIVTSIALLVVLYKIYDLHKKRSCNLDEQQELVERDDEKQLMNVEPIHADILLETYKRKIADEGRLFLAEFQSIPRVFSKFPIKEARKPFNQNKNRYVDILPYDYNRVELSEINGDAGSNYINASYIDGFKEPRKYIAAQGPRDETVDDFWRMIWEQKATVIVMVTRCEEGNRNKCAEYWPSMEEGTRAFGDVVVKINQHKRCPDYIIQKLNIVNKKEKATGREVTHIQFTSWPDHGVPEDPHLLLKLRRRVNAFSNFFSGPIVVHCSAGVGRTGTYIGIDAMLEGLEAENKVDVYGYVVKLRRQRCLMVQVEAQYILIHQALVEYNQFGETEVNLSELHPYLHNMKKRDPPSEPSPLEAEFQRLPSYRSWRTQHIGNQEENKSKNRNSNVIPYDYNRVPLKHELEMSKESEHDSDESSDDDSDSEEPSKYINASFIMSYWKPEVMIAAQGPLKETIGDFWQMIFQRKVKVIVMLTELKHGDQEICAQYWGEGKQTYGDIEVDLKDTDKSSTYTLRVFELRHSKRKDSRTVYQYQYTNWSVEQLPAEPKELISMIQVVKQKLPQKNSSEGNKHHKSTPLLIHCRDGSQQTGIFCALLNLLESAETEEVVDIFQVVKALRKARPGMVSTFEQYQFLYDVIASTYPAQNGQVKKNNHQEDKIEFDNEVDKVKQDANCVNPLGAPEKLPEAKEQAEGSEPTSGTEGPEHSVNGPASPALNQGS

[4] = biological target: T1, M-phase inducer phosphatase 1; assay: Inhibitory activity tested against cell division cycle 25A (assay using p-nitro phenyl phosphate (pNPP) as substrate)
SF-268 = assay: Growth inhibitory activity was determined against SF-268 cancer cell line of CNS cancer; type: functional; conditions: Homo sapiens
Outline: (§3)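 NCI 60 human tumour cell line screen run at the National Cancer Institute. Cell growth and viability read with the protein stain sulforhodamine B, which binds basic amino acids of cells left attached after washing. […] MG MID is the mean GI50 calculated over all panels.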

OVCAR-8 = assay: Growth inhibitory activity was determined against OVCAR-8 cancer cell line of Ovarian cancer; type: functional; conditions: Homo sapiens; outline: as §3
786-0 = assay: Growth inhibitory activity was determined against 786-0 cancer cell line of renal cancer; type: functional; conditions: Homo sapiens; outline: as §3
A549 = assay: Growth inhibitory activity was determined against A549/ATCC cancer cell line of non-small cell lung cancer; type: functional, Homo sapiens; conditions: Homo sapiens, A549; outline: as §3
U-251 = assay: Growth inhibitory activity was determined against U-251 cancer cell line of CNS cancer; type: functional; conditions: Homo sapiens; outline: as §3
SF-539 = assay: Growth inhibitory activity was determined against SF-539 cancer cell line of CNS cancer; type: functional; conditions: Homo sapiens; outline: as §3
LOX IMVI = assay: Growth inhibitory activity was determined against LOX IMVI cancer cell line of melanoma; type: functional, Homo sapiens; conditions: Homo sapiens, LOX IMVI; outline: as §3
BT-549 (Homo sapiens) = assay: Growth inhibitory activity was determined against BT-549 cancer cell line of Breast cancer; conditions: Homo sapiens, BT-549
NCI-H23 = assay: Growth inhibitory activity was determined against NCI-H23 cancer cell line of non-small cell lung cancer; type: functional, Homo sapiens; conditions: Homo sapiens, NCI-H23; outline: as §3
NCI-H522 = assay: Growth inhibitory activity was determined against NCI-H522 cancer cell line of non-small cell lung cancer; type: functional; conditions: Homo sapiens; outline: as §3
NCI/ADR-RES = assay: Growth inhibitory activity was determined against NCI/ADR-RES cancer cell line of Breast cancer; type: functional, Homo sapiens; conditions: Homo sapiens, NCI/ADR-RES; outline: as §3
UO-31 = assay: Growth inhibitory activity was determined against UO-31 cancer cell line of renal cancer; type: functional; conditions: Homo sapiens; outline: as §3
HT-29 = assay: Growth inhibitory activity was determined against HT-29 cancer cell line colon cancer; type: functional, Homo sapiens; conditions: Homo sapiens, HT-29; outline: as §3
T47D = assay: Growth inhibitory activity was determined against T-47D cancer cell line of Breast cancer; type: functional, Homo sapiens; conditions: Homo sapiens, T47D; outline: as §3
SK-MEL-5 = assay: Growth inhibitory activity was determined against SK-MEL-5 cancer cell line of melanoma; type: functional, Homo sapiens; conditions: Homo sapiens, SK-MEL-5; outline: as §3
PC-3 = assay: Growth inhibitory activity was determined against PC-3 cancer cell line of Prostate cancer; type: functional; conditions: Homo sapiens; outline: as §3
SN12C = assay: Growth inhibitory activity was determined against SN12C cancer cell line of renal cancer; type: functional; conditions: Homo sapiens; outline: as §3
OVCAR-3 = assay: Growth inhibitory activity was determined against OVCAR-3 cancer cell line of Ovarian cancer; type: functional; conditions: Homo sapiens; outline: as §3
COLO 205 = assay: Growth inhibitory activity was determined against COLO 205 cancer cell line colon cancer; type: functional, Homo sapiens; conditions: Homo sapiens, COLO 205; outline: as §3

Molecule `CC(C)CCC[C@@H](C)[C@H]1CC[C@H]2[C@@H]3CC[C@H]4C[C@@H](O/C(S)=N\c5ccccc5)CC[C@]4(C)[C@H]3CC[C@]12C` has an IC50 [1] of 2.1 µM.
In the case of `CC(C)CCC[C@@H](C)[C@H]1CC[C@H]2[C@@H]3CC[C@H]4C[C@@H](OC(=O)Nc5ccccc5)CC[C@]4(C)[C@H]3CC[C@]12C`, the inhibition [2] is reported as 18%.
`CC(C)CCC[C@@H](C)[C@H]1CC[C@H]2[C@@H]3CC[C@H]4C[C@@H](OC(=S)S)CC[C@]4(C)[C@H]3CC[C@]12C` was tested, and the IC50 [3] was greater than 100 µM, the IC50 [1] was 1.1 µM and the IC50 [4] was 11.7 µM.
In the case of `C/C(=C/CCCC#N)[C@H]1CC[C@]2(C)[C@@H](C(C)CCCC(C)C)CC[C@H]2[C@@H]1CC(=O)O` (stereo partly specified), the IC50 [1] is reported as 2.4 µM.
With `CC(C)CCC[C@@H](C)[C@H]1CC[C@H]2[C@@H]3CC[C@H]4C[C@@H](O/C(S)=N\c5cccc6ccccc56)CC[C@]4(C)[C@H]3CC[C@]12C` the inhibition [2] was 19%.
Molecule `C/C(=C/C/C=C\C#N)[C@H]1CC[C@]2(C)[C@@H](C(C)CCCC(C)C)CC[C@H]2[C@@H]1CC(=O)O` (stereo partly specified) has an IC50 [1] of 36.3 µM.
With `CC(C)CCC[C@@H](C)[C@H]1CC[C@H]2[C@H](CC(=O)O)[C@@H]([C@@]3(C)CCC=CC3=O)CC[C@]12C` the IC50 [1] was 9.5 µM.
`CCOC(=O)CSC(=S)O[C@H]1CC[C@@]2(C)[C@@H](CC[C@@H]3[C@@H]2CC[C@]2(C)[C@@H]([C@H](C)CCCC(C)C)CC[C@@H]32)C1` was tested, and the IC50 [1] was greater than 100 µM.
`CC(C)CCC[C@@H](C)[C@H]1CC[C@H]2[C@@H]3CC(=O)N4C(=O)C=CCC[C@]4(C)[C@H]3CC[C@]12C` was tested, and the GI50 (SF-268) was greater than 25 µM, the GI50 (OVCAR-8) was 1.97 µM and the GI50 (786-0) was 1.44 µM. It also gave a GI50 (A549) of 4.27 µM, a GI50 (U-251) of 3.46 µM and a GI50 (SF-539) of 4.46 µM. The GI50 (LOX IMVI) was 0.84 µM, the GI50 (BT-549 (Homo sapiens)) was 5.07 µM and the GI50 (NCI-H23) was 4.85 µM. It also gave a GI50 (NCI-H522) of 6.1 µM, a GI50 (NCI/ADR-RES) of 6.05 µM and a GI50 (UO-31) of 2.95 µM. It also gave a GI50 (HT-29) of 2.63 µM, a GI50 (T47D) of 4.09 µM and a GI50 (SK-MEL-5) of 4.37 µM. It also gave a GI50 (PC-3) of 4.22 µM, a GI50 (SN12C) of 3.46 µM and a GI50 (OVCAR-3) of 4 µM. For the same molecule, the GI50 (COLO 205) was 4.76 µM.
With `CCOC(=O)C(C)SC(=S)O[C@H]1CC[C@@]2(C)[C@@H](CC[C@@H]3[C@@H]2CC[C@]2(C)[C@@H]([C@H](C)CCCC(C)C)CC[C@@H]32)C1` (stereo partly specified) the IC50 [1] was greater than 100 µM.
Molecule `CC(C)CCC[C@@H](C)[C@H]1CC[C@H]2[C@@H]3CC[C@H]4C[C@@H](OCC(=O)O)CC[C@]4(C)[C@H]3CC[C@]12C` has an IC50 [1] of 0.7 µM.
